The record followed here is ChEMBL document CHEMBL6134900 (J Med Chem, 2025).

Series [1] is described as follows: Drug concentration in CRBN I391V mutant mouse plasma at 80 mg/kg, po administered once daily for 3 days and measured at 24 hrs post last dose. In kind it is ADME, organism-based. As to conditions: time 3 day. In outline:
(§1)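 Oral dosing once daily for 3 days: 5–80 mg/kg in C57BL/6 mice, 10–80 mg/kg in CrbnI391V mice. Euthanized 24 h after last dose. Plasma drug level measured. Spleen SMARCA2 by Western blot against actin loading control, relative to vehicle.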

Series [2] addresses T1, Protein cereblon/SWI/SNF-related matrix-associated actin-dependent regulator of chromatin subfamily A member 2 (Homo sapiens, UniProt P51531+Q96SW2). The series can be described thus: PROTAC activity at CRBN/SMARCA2 in human H322 cells harboring SMARCA4 mutant assessed as induction of SMARCA2 degradation at 1 uM in presence of MLN4924 by immunoblot analysis. In kind it is cell-based. (In general: In western blotting, separated proteins are transferred to a membrane and probed.)

In series [3] the test system is NCI-H2030. Briefly: Synergistic antitumor activity against human NCI-H2030 cells harboring KRAS G12C mutant/SMARCA4 mutant assessed as cell growth inhibition at 1 uM incubated for 7 days in presence of sotorasib by Incucyte S3 analysis. The series is classed as functional, cell-based. The settings on record: time 7.0 day. A digest of the protocol: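 H2030 cells plated at 500 per well and grown overnight at 37 °C. Treated with 3-fold dilutions of sotorasib, test agent, or both. Confluency imaged every 4 h for 7 days on IncuCyte S3. Synergy scored as Bliss/Lowe consensus, >10 taken as synergy.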

The nature of series [4]: Drug concentration in C57BL/6 mouse plasma at 80 mg/kg, po administered once daily for 3 days and measured at 24 hrs post last dose. In kind it is ADME, organism-based. The settings on record: time 3 day. A digest of the protocol:
as §1

Series [5] has as its target T1, Protein cereblon/SWI/SNF-related matrix-associated actin-dependent regulator of chromatin subfamily A member 2. Briefly: PROTAC activity at CRBN/SMARCA2 in human H322 cells harboring SMARCA4 mutant assessed as induction of SMARCA2 degradation at 1 uM in presence of pomalidomide by immunoblot analysis. The series is classed as cell-based.
For series [6], the target named is Transcriptional coactivator YAP1 (Homo sapiens) (UniProt P46937). Briefly: Induction of YAP1 phosphorylation at S127 residue in human H322 cells harboring SMARCA4 mutant at 1 uM incubated for 96 hrs by immunoblot analysis. The series is classed as cell-based. As to conditions: filed as activator.
Chain of Transcriptional coactivator YAP1 (Homo sapiens) (P46937 whole entry): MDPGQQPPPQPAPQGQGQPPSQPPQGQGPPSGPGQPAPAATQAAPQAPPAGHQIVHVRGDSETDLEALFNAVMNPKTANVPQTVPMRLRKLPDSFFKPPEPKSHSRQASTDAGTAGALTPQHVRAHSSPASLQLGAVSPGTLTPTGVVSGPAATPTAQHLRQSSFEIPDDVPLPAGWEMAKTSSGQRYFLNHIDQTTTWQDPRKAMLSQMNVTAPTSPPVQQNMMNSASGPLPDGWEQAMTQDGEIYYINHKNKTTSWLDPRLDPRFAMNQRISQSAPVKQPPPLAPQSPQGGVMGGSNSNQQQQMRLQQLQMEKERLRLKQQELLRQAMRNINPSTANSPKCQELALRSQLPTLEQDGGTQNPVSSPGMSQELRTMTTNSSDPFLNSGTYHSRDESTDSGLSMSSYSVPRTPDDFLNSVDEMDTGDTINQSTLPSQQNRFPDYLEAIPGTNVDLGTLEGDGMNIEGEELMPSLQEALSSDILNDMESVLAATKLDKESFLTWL
Series [7] in a line: Drug metabolism in mouse liver microsomes assessed as Mono-oxygenation and hydrogenation mediated M1 metabolite formation at 10 uM incubated for 60 mins by LC-UV-HRMS analysis. In kind it is ADME, Microsome. As to conditions: 1 h. A digest of the protocol:
(§2)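 Compound at 10 μM incubated with mouse liver microsomes at 37 °C for 60 min. Metabolites detected by LC-UV-HRMS, structures proposed from MS and MS2 data, and each metabolite given as a percentage.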

Series [8] can be described thus: Toxicity in female athymic nude mouse xenografted with human NCI-H1568 cells harboring SMARCA4 mutant assessed as change in body weight at 40 mg/kg, po administered once daily via gavage for 13 days relative to control. In kind it is organism-based. As to conditions: in vivo, 312 h, time 13 day. In outline:
(§3)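 Cells (H1568 2 × 10^6, H2023 10 × 10^6, HCC515 5 × 10^6) in PBS:Matrigel 1:1, 200 μL, injected subcutaneously into flanks of 6–8-week-old females. Randomized at mean tumor volume 60 mm3 (H1568) or <200 mm3 (others). Dosed in 0.5% methylcellulose + 0.2–1% Tween-80, sonicated on ice. Caliper tumor volume and body weight tracked, mean ± SEM.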
(In general: A xenograft is tissue or cells of one species grown in another, often human tumour cells in immunodeficient mice.)

Series [9] deals with Transcriptional coactivator YAP1 (Homo sapiens) (UniProt P46937). Briefly: Induction of YAP1 phosphorylation at S109 residue in human H322 cells harboring SMARCA4 mutant at 1 uM incubated for 96 hrs by immunoblot analysis. In kind it is cell-based. The settings on record: filed as activator.
The nature of series [10]: Antitumor activity against human NCI-H2023 cells harboring SMARCA4 mutant xenografted in female athymic nude mouse assessed as tumor growth inhibition at 5 mg/kg, po administered once daily via gavage for 19 days relative to control. The settings on record: NCI-H2023, 456 h, time 19 day, read-out: TGI. In kind it is functional. In outline:
as §3

Series [11] concerns the target T1, Protein cereblon/SWI/SNF-related matrix-associated actin-dependent regulator of chromatin subfamily A member 2. The series can be described thus: PROTAC activity at CRBN/SMARCA2 in human H322 cells harboring SMARCA4 mutant assessed as induction of SMARCA2 degradation at 0.1 uM in presence of pomalidomide by immunoblot analysis. The series is classed as cell-based.

Series [12] relates to HCC515. Briefly: Antitumor activity against human HCC515 cells harboring SMARCA4 mutant xenografted in female athymic nude mouse assessed as tumor growth inhibition at 5 mg/kg, po administered once daily via gavage for 19 days relative to control. As to conditions: HCC515, 456 h, time 19 day, read-out: TGI. The series is classed as functional. In outline: as §3
The nature of series [13]: In vivo PROTAC activity at CRBN/SMARCA2 in female athymic nude mouse xenografted with human HCC515 cells harboring SMARCA4 mutant assessed as SMARCA2 degradation at 5 mg/kg, po administered once daily via gavage for 19 days by Western blotting analysis relative to control. The series is classed as functional. The settings on record: time 19 day. A digest of the protocol: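 Female nude mice aged 6–8 weeks carried subcutaneous flank xenografts in PBS/Matrigel 1:1: H2023 at 10 × 10^6 cells or HCC515 at 5 × 10^6 cells. Randomised below 200 mm3. 5 mg/kg or vehicle given by oral gavage once daily for 19 days in 0.5% methylcellulose with Tween-80 (0.2% for H2023, 1% for HCC515). Tumours collected 24 h after dosing. SMARCA2 measured by Western blot against β-actin, relative to vehicle.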

Series [14] is described as follows: Toxicity in female athymic nude mouse xenografted with human HCC515 cells harboring SMARCA4 mutant assessed as change in body weight at 5 mg/kg, po administered once daily via gavage for 19 days relative to control. In kind it is organism-based. The settings on record: in vivo, 456 h, time 19 day. In outline:
as §3

Series [15] can be described thus: Toxicity in female athymic nude mouse xenografted with human NCI-H2030 cells harboring SMARCA4 mutant assessed as change in body weight at 5 mg/kg, po administered once daily via gavage for 17 days relative to control. The series is classed as organism-based. As to conditions: in vivo, 408 h, time 17 day. A digest of the protocol:
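10 × 10^6 H2030 cells in PBS:Matrigel 1:1, 200 μL, injected subcutaneously into flanks of 6–8-week-old females. Randomized at mean tumor volume <200 mm3. Oral gavage once daily in 10% DMSO, 40% PEG300, 1% Tween-80, 49% saline. Caliper tumor volume and body weight monitored, mean ± SEM.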

The nature of series [16]: Drug metabolism in mouse liver microsomes assessed as mono-oxygenation and N-dealkylation mediated M2 metabolite formation at 10 uM incubated for 60 mins by LC-UV-HRMS analysis. The series is classed as ADME, Microsome. As to conditions: 1 h. In outline:
as §2
A general note: Liver microsomes are a subcellular fraction often used to study metabolism.

Series [17] deals with Transcriptional coactivator YAP1 (Homo sapiens) (UniProt P46937). Briefly: Induction of YAP1 phosphorylation at S127 residue in human H322 cells harboring SMARCA4 mutant at 0.1 uM incubated for 96 hrs by immunoblot analysis. As to conditions: filed as activator. The series is classed as cell-based.
Series [18] in a line: Drug metabolism in mouse liver microsomes assessed as N-dealkylation mediated 2-(6-amino-5-(4-(3-fluoro-4-(piperazin-1-yl)benzyl)piperazin-1-yl)pyridazin-3-yl)phenol metabolite formation at 10 uM incubated for 60 mins by LC-UV-HRMS analysis. In kind it is ADME, Microsome. The settings on record: 1 h. A digest of the protocol:
as §2

Series [19] has as its system NCI-H2030. The series can be described thus: Inhibition of ERK phosphorylation in human NCI-H2030 cells harboring KRAS G12C mutant/SMARCA4 mutant assessed as reduction in p-ERK level at 1.25 uM incubated for 48 hrs in presence of sotorasib by Western blotting analysis. The series is classed as cell-based.

Calls of active or inactive are those of the source. The calls are words filed in the database; no cut-off is given here.

Take `Nc1nnc(-c2ccccc2O)cc1N1CCN(Cc2ccc(N3CCC(CN4CCN(c5ccc6c(c5)C(=O)N(C5CCC(=O)NC5=O)C6=O)CC4)CC3)c(F)c2)CC1` (centres undefined): the concentration at 72 h was 2450 nM in [1] and 1880 nM in series [4]. Further, the result in series [2] and in [5] was inactive. Moreover, the Activity entry is “Active; Robust Synergistic Growth Inhibition Observed” in series [3] and < 10% in series [8]. The result in series [6] and in [9] was Active. Moreover, the Drug metabolism result in series [7] is reported as “metabolite_detected”.

In the case of `Nc1nnc(-c2ccccc2O)cc1N1CCN(Cc2ccc(N3CCN(CCOc4cccc5c4C(=O)N(C4CCC(=O)NC4=O)C5=O)CC3)c(F)c2)CC1` (centres undefined), the inhibition in vivo at 5 mg/kg in [10] came out at 62.5%; in series [12], 48.8%. For the same compound, the outcome in [11] was inactive. For the same compound, the Activity was 96% in [13], < 20% in series [14] and < 20% in series [15]. Besides, the Drug metabolism result in series [16] and in [18] was “metabolite_detected” throughout. Further, in series [17], the result was Active. For the same compound, the inhibition result in series [19] was “Active”.
